Results from ChEMBL document CHEMBL1138853, “Synthesis and antituberculosis activity of a novel series of optically active 6-nitro-2,3-dihydroimidazo[2,1-b]oxazoles” (2006).
Converted amounts (≈) assume the structure as drawn.

Legend:
[1] = test system: Mycobacterium tuberculosis; assay: Antituberculosis activity against INH resistant Mycobacterium tuberculosis H37Rv; format: functional
Outline: (§1)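 Agar dilution on 7H11 plates with drug-susceptible and drug-resistant M. tuberculosis H37Rv strains grown in Middlebrook 7H9 broth. Frozen stocks (-80 °C) diluted to about 10⁶ CFU/mL and spotted with a multipoint inoculator onto drug-containing plates. Drugs dissolved in DMSO and serially diluted 2-fold in DMSO. Read-out: MIC.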

[2] = test system: Mycobacterium tuberculosis; assay: Antituberculosis activity against rifampicin resistant Mycobacterium tuberculosis H37Rv; format: functional; outline: as §1

| Structure (SMILES) | MIC [1] [µg/mL] | MIC [2] [µg/mL] |
| --- | --- | --- |
| C[C@]1(COc2ccc(N3CC[S+]([O-])CC3)cc2)Cn2cc([N+](=O)[O-])nc2O1 | 6.25 (≈ 15.9 µM) | 6.25 (≈ 15.9 µM) |
| C[C@]1(COc2ccc(N3CCSCC3)cc2)Cn2cc([N+](=O)[O-])nc2O1 | 0.39 (≈ 1.04 µM) | 0.2 (≈ 0.531 µM) |
| C[C@]1(COc2ccc(Cl)cc2)Cn2cc([N+](=O)[O-])nc2O1 | 0.012 (≈ 0.0387 µM) | 0.006 (≈ 0.0194 µM) |
| C[C@]1(COc2ccc(N3CCC(Oc4ccc(OC(F)(F)F)cc4)CC3)cc2)Cn2cc([N+](=O)[O-])nc2O1 [DELAMANID] | 0.006 (≈ 0.0112 µM) | 0.006 (≈ 0.0112 µM) |
| C[C@]1(COc2ccc(N3CCC(Oc4ccc(C(F)(F)F)cc4)CC3)cc2)Cn2cc([N+](=O)[O-])nc2O1 | 0.012 (≈ 0.0231 µM) | 0.006 (≈ 0.0116 µM) |
| C[C@]1(COc2ccc(OC(F)(F)F)cc2)Cn2cc([N+](=O)[O-])nc2O1 | 0.39 (≈ 1.09 µM) | 0.2 (≈ 0.557 µM) |
| C[C@]1(COc2ccc(N3CCC(Oc4ccccc4)CC3)cc2)Cn2cc([N+](=O)[O-])nc2O1 | 0.39 (≈ 0.866 µM) | 0.2 (≈ 0.444 µM) |
| C[C@]1(COc2ccc(N3CCC(Oc4ccc(F)cc4)CC3)cc2)Cn2cc([N+](=O)[O-])nc2O1 | 0.39 (≈ 0.832 µM) | 0.2 (≈ 0.427 µM) |
| Cc1ccc(OC[C@@]2(C)Cn3cc([N+](=O)[O-])nc3O2)cc1 | 0.024 (≈ 0.083 µM) | 0.012 (≈ 0.0415 µM) |
| Cc1ccc(OC2CCN(c3ccc(OC[C@@]4(C)Cn5cc([N+](=O)[O-])nc5O4)cc3)CC2)cc1 | 0.39 (≈ 0.84 µM) | 0.39 (≈ 0.84 µM) |
| C[C@]1(COc2ccc(N3CCCCC3)cc2)Cn2cc([N+](=O)[O-])nc2O1 | 0.39 (≈ 1.09 µM) | 0.39 (≈ 1.09 µM) |
| C[C@]1(COc2ccc(N3CCC(Oc4ccc(Cl)cc4)CC3)cc2)Cn2cc([N+](=O)[O-])nc2O1 | 0.05 (≈ 0.103 µM) | 0.024 (≈ 0.0495 µM) |
| C[C@]1(COc2ccc(N3CCOCC3)cc2)Cn2cc([N+](=O)[O-])nc2O1 | 0.78 (≈ 2.16 µM) | 0.39 (≈ 1.08 µM) |
| C[C@]1(COc2ccc(C(F)(F)F)cc2)Cn2cc([N+](=O)[O-])nc2O1 | 0.2 (≈ 0.583 µM) | 0.1 (≈ 0.291 µM) |
| C[C@]1(COc2ccc(N3CCC(Oc4cccc(OC(F)(F)F)c4)CC3)cc2)Cn2cc([N+](=O)[O-])nc2O1 | 0.024 (≈ 0.0449 µM) | 0.024 (≈ 0.0449 µM) |
| C[C@]1(COc2ccc(N3CCC(Oc4ccccc4OC(F)(F)F)CC3)cc2)Cn2cc([N+](=O)[O-])nc2O1 | 0.39 (≈ 0.73 µM) | 0.2 (≈ 0.374 µM) |
| C[C@]1(COc2ccccc2)Cn2cc([N+](=O)[O-])nc2O1 | 0.05 (≈ 0.182 µM) | 0.05 (≈ 0.182 µM) |
| COc1ccc(OC2CCN(c3ccc(OC[C@@]4(C)Cn5cc([N+](=O)[O-])nc5O4)cc3)CC2)cc1 | 0.39 (≈ 0.812 µM) | 0.2 (≈ 0.416 µM) |
| COc1ccc(OC[C@@]2(C)Cn3cc([N+](=O)[O-])nc3O2)cc1 | 0.1 (≈ 0.328 µM) | 0.05 (≈ 0.164 µM) |
